Source: paper PMC3389222 (Bioorganic & medicinal chemistry letters, 2012)
Read-outs that look alike come from different tables or passages of the source.

What was measured:
[1] = Stability in human liver microsomes; type: in vitro ADME; details: for Elimination rate constant (k): 1 μM compound, 1 mg/mL microsomal protein; for microsomal CLint at 1 μM: human
Procedure, shortened: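 Test compound incubated with human liver microsomes in potassium phosphate buffer. Samples taken at 5, 15, 30 and 60 min and analysed by LC-MS/MS. The elimination rate constant (k) was determined, and half-life (t1/2) and intrinsic clearance (CLint) were calculated from k.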

[2] = system: HCV 1b replicon; assay: HCV 1b replicon system, block of HCV replication; type: cell-based; details: for EC90: read-out: HCV Replicon EC90
[3] = system: PBM cells; assay: Cytotoxicity in PBM cells
[4] = system: PBM cells
[5] = Cytotoxicity in CEM cells; type: cell-based; details: human
[6] = system: HCV; details: read-out: in vitro potency (EC50); cited from earlier work
[7] = system: HCV; details: cited from earlier work
[8] = Hepatitis C virus, read-out: HCV Replicon EC50, HCV 1b replicon system
[9] = Hepatitis C virus, read-out: HCV Replicon EC50

Structure (SMILES) | EC50 [2, 8] [nM] | EC50 [2, 9] [nM] | EC90 ([2]; Hepatitis C virus) [nM] | other results
COC(=O)N[C@H](C(=O)N1CCC[C@H]1c1nc(Br)c(-c2ccc(-c3ccc(-c4[nH]c([C@@H]5CCCN5C(=O)[C@@H](NC(=O)OC)C(C)C)nc4Br)cc3)cc2)[nH]1)C(C)C [Compound 5a] | 0.0059 ± 0.0039 |  |  | Elimination rate constant (k) [1]: 0.01
COC(=O)N[C@H](C(=O)N1C[C@H](n2cc(C(=O)OC)nn2)C[C@H]1c1ncc(-c2ccc(-c3ccc(-c4cnc([C@@H]5C[C@@H](n6cc(C(=O)OC)nn6)CN5C(=O)[C@@H](NC(=O)OC)C(C)C)[nH]4)cc3)cc2)[nH]1)C(C)C [Compound 12] |  | 0.0118 | 0.0428 | 
COC(=O)N[C@H](C(=O)N1CCC[C@H]1c1ncc(-c2ccc(-c3ccc(-c4[nH]c([C@@H]5CCCN5C(=O)[C@@H](NC(=O)OC)C(C)C)nc4F)cc3)cc2)[nH]1)C(C)C [Compound 5e] | 0.0144 ± 0.004 |  |  | 
COC(=O)N[C@H](C(=O)N1CCC[C@H]1c1nc(F)c(-c2ccc(-c3ccc(-c4[nH]c([C@@H]5CCCN5C(=O)[C@@H](NC(=O)OC)C(C)C)nc4F)cc3)cc2)[nH]1)C(C)C [Compound 5d] | 0.0068 ± 0.0033 |  |  | Elimination rate constant (k) [1]: 0.0056; microsomal CLint at 1 μM [1]: < 8.6 µL/min/mg; toxicity in primary human lymphocytes relative to reference compound 1 [3]: increased toxicity
COC(=O)N[C@H](C(=O)N1CCC[C@H]1c1nc(I)c(-c2ccc(-c3ccc(-c4[nH]c([C@@H]5CCCN5C(=O)[C@@H](NC(=O)OC)C(C)C)nc4I)cc3)cc2)[nH]1)C(C)C [Compound 5c] | 0.0055 ± 0.0019 |  |  | toxicity in primary human lymphocytes relative to reference compound 1 [4]: increased toxicity; Elimination rate constant (k) [1]: 0.018
COC(=O)N[C@H](C(=O)N1C[C@@H](n2cc(-c3ccccc3)nn2)C[C@H]1c1ncc(-c2ccc(-c3ccc(-c4cnc([C@@H]5C[C@H](n6cc(-c7ccccc7)nn6)CN5C(=O)[C@@H](NC(=O)OC)C(C)C)[nH]4)cc3)cc2)[nH]1)C(C)C [Compound 13] |  |  | > 10 | CC50 [5]: > 100000 nM
COC(=O)N[C@H](C(=O)N1C[C@H](N=[N+]=[N-])C[C@H]1c1nc(Br)c(-c2ccc(-c3ccc(-c4[nH]c([C@@H]5C[C@@H](N=[N+]=[N-])CN5C(=O)[C@@H](NC(=O)OC)C(C)C)nc4Br)cc3)cc2)[nH]1)C(C)C [Compound 17] |  | 0.0026 | 0.0216 | 
COC(=O)N[C@H](C(=O)N1CCC[C@H]1c1nc(-c2cccs2)c(-c2ccc(-c3ccc(-c4[nH]c([C@@H]5CCCN5C(=O)[C@@H](NC(=O)OC)C(C)C)nc4-c4cccs4)cc3)cc2)[nH]1)C(C)C [Compound 8] | 0.1 |  |  | 
COC(=O)N[C@H](C(=O)N1CCC[C@H]1c1ncc(-c2ccc(-c3ccc(-c4cnc([C@@H]5CCCN5C(=O)[C@@H](NC(=O)OC)C(C)C)[nH]4)cc3)cc2)[nH]1)C(C)C [BMS-790052] | 0.0042 ± 0.0015 |  |  | EC50 [6]: ≤ 0.05 nM; viral load decline ([7]; after a single 100 mg dose): ≈ 3.3 log10; toxicity after single dose ([7]; single 100 mg dose): no signs of toxicity; Elimination rate constant (k) [1]: 0.012
COC(=O)N[C@H](C(=O)N1C[C@H](N=[N+]=[N-])C[C@H]1c1nc(Cl)c(-c2ccc(-c3ccc(-c4[nH]c([C@@H]5C[C@@H](N=[N+]=[N-])CN5C(=O)[C@@H](NC(=O)OC)C(C)C)nc4Cl)cc3)cc2)[nH]1)C(C)C [Compound 15] |  | 0.0047 | 0.0096 | 
COC(=O)N[C@H](C(=O)N1C[C@@H](N=[N+]=[N-])C[C@H]1c1nc(Cl)c(-c2ccc(-c3ccc(-c4[nH]c([C@@H]5C[C@H](N=[N+]=[N-])CN5C(=O)[C@@H](NC(=O)OC)C(C)C)nc4Cl)cc3)cc2)[nH]1)C(C)C [Compound 18] |  | 0.0112 | 0.0746 | 
COC(=O)N[C@H](C(=O)N1C[C@H](N=[N+]=[N-])C[C@H]1c1ncc(-c2ccc(-c3ccc(-c4[nH]c([C@@H]5C[C@@H](N=[N+]=[N-])CN5C(=O)[C@@H](NC(=O)OC)C(C)C)nc4Cl)cc3)cc2)[nH]1)C(C)C [Compound 16] | 0.0063 |  |  | 
COC(=O)N[C@H](C(=O)N1CCC[C@H]1c1nc(-c2ccccc2)c(-c2ccc(-c3ccc(-c4[nH]c([C@@H]5CCCN5C(=O)[C@@H](NC(=O)OC)C(C)C)nc4-c4ccccc4)cc3)cc2)[nH]1)C(C)C [Compound 6] | 0.2 |  |  | 
COC(=O)N[C@H](C(=O)N1C[C@H](N=[N+]=[N-])C[C@H]1c1ncc(-c2ccc(-c3ccc(-c4cnc([C@@H]5C[C@@H](N=[N+]=[N-])CN5C(=O)[C@@H](NC(=O)OC)C(C)C)[nH]4)cc3)cc2)[nH]1)C(C)C [Compound 10] | 0.0095 |  | 0.0542 ± 0.0341 | EC50 ([2]; read-out: HCV Replicon EC50, HCV 1b replicon system): 0.0184 ± 0.0126 nM
COC(=O)N[C@H](C(=O)N1CCC[C@H]1c1nc(-c2ccco2)c(-c2ccc(-c3ccc(-c4[nH]c([C@@H]5CCCN5C(=O)[C@@H](NC(=O)OC)C(C)C)nc4-c4ccco4)cc3)cc2)[nH]1)C(C)C [Compound 7] | 0.026 |  |  | 
COC(=O)N[C@H](C(=O)N1CCC[C@H]1c1nc(Cl)c(-c2ccc(-c3ccc(-c4[nH]c([C@@H]5CCCN5C(=O)[C@@H](NC(=O)OC)C(C)C)nc4Cl)cc3)cc2)[nH]1)C(C)C [Compound 5b] | 0.0064 ± 0.003 |  |  | Elimination rate constant (k) [1]: 0.0058; microsomal CLint at 1 μM [1]: < 8.6 µL/min/mg
COC(=O)N[C@H](C(=O)N1C[C@@H](N=[N+]=[N-])C[C@H]1c1nc(Br)c(-c2ccc(-c3ccc(-c4[nH]c([C@@H]5C[C@H](N=[N+]=[N-])CN5C(=O)[C@@H](NC(=O)OC)C(C)C)nc4Br)cc3)cc2)[nH]1)C(C)C [Compound 19] |  | 0.0083 | 0.0553 | 
COC(=O)N[C@H](C(=O)N1C[C@@H](n2cc(C(=O)OC)nn2)C[C@H]1c1ncc(-c2ccc(-c3ccc(-c4cnc([C@@H]5C[C@H](n6cc(C(=O)OC)nn6)CN5C(=O)[C@@H](NC(=O)OC)C(C)C)[nH]4)cc3)cc2)[nH]1)C(C)C [Compound 14] |  | > 10 | > 10 | 
COC(=O)N[C@H](C(=O)N1C[C@@H](N=[N+]=[N-])C[C@H]1c1ncc(-c2ccc(-c3ccc(-c4cnc([C@@H]5C[C@H](N=[N+]=[N-])CN5C(=O)[C@@H](NC(=O)OC)C(C)C)[nH]4)cc3)cc2)[nH]1)C(C)C [Compound 9] | 0.023 |  | 0.0352 | 
COC(=O)N[C@H](C(=O)N1C[C@H](n2cc(-c3ccccc3)nn2)C[C@H]1c1ncc(-c2ccc(-c3ccc(-c4cnc([C@@H]5C[C@@H](n6cc(-c7ccccc7)nn6)CN5C(=O)[C@@H](NC(=O)OC)C(C)C)[nH]4)cc3)cc2)[nH]1)C(C)C [Compound 11] |  | 2.7 | 9.2 | 
